Assay results published in ChEMBL document CHEMBL4330056, “Synthesis and Cytotoxic and Antiviral Profiling of Pyrrolo- and Furo-Fused 7-Deazapurine Ribonucleosides” (J Med Chem, 2018).
Activity calls are given as the source filed them. No cut-off for these calls is given here.

What was measured:
Hepatitis C virus [1] = assay: Antiviral activity against Hepatitis C virus genotype 1b infected in human Huh-luc replicon cells after 3 days by luciferase assay; type: functional, organism-based, Hepacivirus hominis; details: subtype 1b, 72 h
[2] = Cytotoxicity against human Hep2 cells assessed as reduction in cell viability after 3 days by CellTiter-Glo assay; type: cell-based; details: HEp-2 cells
Hepatitis C virus [3] = assay: Antiviral activity against Hepatitis C virus genotype 2a infected in human Huh-luc replicon cells after 3 days by luciferase assay; type: functional, organism-based, Hepacivirus hominis; details: subtype 2a, 72 h
BJ = assay: Antiproliferative activity against human BJ cells after 3 days by MTS assay; details: 72 h
MRC5 = assay: Antiproliferative activity against human MRC5 cells after 3 days by MTS assay; details: MRC5, 72 h
A549 = assay: Antiproliferative activity against human A549 cells after 3 days by MTS assay; type: functional, cell-based; details: A549, 72 h
CCRF-CEM = assay: Antiproliferative activity against human CCRF-CEM cells after 3 days by MTS assay; type: functional, cell-based; details: 72 h
[4] = Antiproliferative activity against human CEM-DNR-bulk cells after 3 days by MTS assay; details: 72 h
HCT-116 [5] = assay: Antiproliferative activity against human HCT116 cells after 3 days by MTS assay; type: functional, cell-based; details: HCT-116, 72 h
HCT-116 [6] = assay: Antiproliferative activity against p53 gene knocked out human HCT116 cells after 3 days by MTS assay; type: functional, cell-based; details: HCT-116, 72 h
K562 = assay: Antiproliferative activity against human K562 cells after 3 days by MTS assay; type: functional, cell-based; details: K562, 72 h
[7] = Antiproliferative activity against human K562-TAX cells after 3 days by MTS assay; type: functional, cell-based; details: 72 h
U2OS = assay: Antiproliferative activity against human U2OS cells after 3 days by MTS assay; type: functional, cell-based; details: 72 h
HL-60 = assay: Antiproliferative activity against human HL60 cells after 72 hrs by XTT assay; type: functional, cell-based; details: HL-60, 72 h
HepG2 = assay: Antiproliferative activity against human HepG2 cells after 72 hrs by XTT assay; type: functional, cell-based; details: HepG2, 72 h
HeLa S3 = assay: Antiproliferative activity against human HeLaS3 cells after 72 hrs by XTT assay; type: functional, cell-based; details: HeLa S3, 72 h
Adenosine kinase [8] = biological target: T1, Adenosine kinase (Homo sapiens, UniProt P55263); assay: Substrate activity at recombinant human ADK assessed as compound phosphorylation at 50 uM after 20 mins in presence of [3H]-adenosine by UPLC; type: ADME
T1 sequence (P55263 whole entry): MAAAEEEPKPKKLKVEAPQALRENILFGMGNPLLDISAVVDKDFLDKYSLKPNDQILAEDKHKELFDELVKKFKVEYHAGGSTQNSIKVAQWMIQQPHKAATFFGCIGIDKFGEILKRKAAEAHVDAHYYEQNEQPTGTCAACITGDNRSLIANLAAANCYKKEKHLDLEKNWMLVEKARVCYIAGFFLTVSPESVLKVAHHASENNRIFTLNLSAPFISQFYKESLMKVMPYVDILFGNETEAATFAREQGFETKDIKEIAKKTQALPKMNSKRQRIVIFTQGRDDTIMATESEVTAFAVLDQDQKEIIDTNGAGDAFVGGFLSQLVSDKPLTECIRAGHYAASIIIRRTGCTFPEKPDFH

Adenosine kinase [9] = biological target: T1, Adenosine kinase; assay: Inhibition of recombinant human ADK using [3H]-adenosine as substrate after 20 mins by TLC scanner-based analysis relative to control
In short: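 ADK inhibition: 50 μM adenosine substrate with 10 μM test compound and 97 ng enzyme, 20 min at 37 °C.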

Influenza A virus = assay: Antiviral activity against Influenza A virus (A/Mexico/4108/2009(H1N1)) infected in MDCK cells assessed as inhibited virus-induced cytopathic effect incubated for 2 days by XTT assay; type: functional, organism-based
Human orthopneumovirus = assay: Antiviral activity against Human respiratory syncytial virus A2 infected in Hep2 cells assessed as reduction in virus-induced cytopathic effect incubated for 4 days by CellTiter-Glo viability reagent based assay; type: functional, organism-based
Coxsackievirus B3 = assay: Antiviral activity against Human coxsackie B3 Nancy infected in human HeLa cells assessed as inhibited virus-induced cytopathic effect incubated for 2 days by XTT assay; type: functional, organism-based
Human alphaherpesvirus 1 = assay: Antiviral activity against human herpesvirus 1 HF infected in African green monkey Vero cells assessed as inhibited virus-induced cytopathic effect incubated for 3 days by XTT assay; type: functional, organism-based
dengue virus type 2 = assay: Antiviral activity against Dengue virus 2 Thailand/16681/84 infected in African green monkey Vero cells assessed as inhibition of virus replication incubated for 3 days by fluorescence microscopy; type: functional, organism-based

| SMILES | EC50 (Hepatitis C virus [1]) [µM] | CC50 at 72 h [2] [µM] | EC50 (Hepatitis C virus [3]) [µM] | IC50 (BJ) [µM] | IC50 (MRC5) [µM] | IC50 (A549) [µM] | IC50 (CCRF-CEM) [µM] | IC50 [4] [µM] | IC50 (HCT-116 [5]) [µM] | IC50 (HCT-116 [6]) [µM] | IC50 (K562) [µM] | IC50 [7] [µM] | IC50 (U2OS) [µM] | IC50 (HL-60) [µM] | IC50 (HepG2) [µM] | IC50 (HeLa S3) [µM] | Activity (Adenosine kinase [8]) [%] | IC50 (Adenosine kinase [9]) [µM] | Activity (Influenza A virus) | Activity (Human orthopneumovirus) | further results |
| --- | --- | --- | --- | --- | --- | --- | --- | --- | --- | --- | --- | --- | --- | --- | --- | --- | --- | --- | --- | --- | --- |
| OC[C@H]1O[C@@H](n2c3ccoc3c3c(-c4ccco4)ncnc32)[C@H](O)[C@@H]1O | 0.17 | > 44.4 | > 44.4 | > 50 | > 50 | > 50 | 0.45 | > 50 | > 50 | > 50 | 7.03 | 7.01 | 4.21 | 2.55 | > 50 | > 50 | 34 | 3.94 | inactive | inactive | Activity (Coxsackievirus B3): inactive; Activity (Human alphaherpesvirus 1): inactive; Activity (dengue virus type 2): inactive |
| COc1ncnc2c1c1ccn(C)c1n2[C@@H]1O[C@H](CO)[C@@H](O)[C@H]1O | > 44.4 | > 44.4 | > 44.4 | > 50 | > 50 | > 50 | > 50 | > 50 | > 50 | > 50 | > 50 | > 50 | > 50 | > 50 | > 50 | > 50 | 0 | > 10 | inactive | inactive | Activity (Coxsackievirus B3): inactive; Activity (Human alphaherpesvirus 1): inactive; Activity (dengue virus type 2): inactive |
| Cn1ccc2c1c1c(N)ncnc1n2[C@@H]1O[C@H](CO)[C@@H](O)[C@H]1O | 0.46 | 40.9 to 44.4 | 0.22 | > 50 | > 50 | > 50 | 50 | > 50 | > 50 | > 50 | > 50 | > 50 | 50 | 2.29 | > 50 | > 50 | 68 | > 10 | inactive | inactive | Activity (Coxsackievirus B3): inactive; Activity (Human alphaherpesvirus 1): inactive; Activity (dengue virus type 2): inactive |
| Cc1ncnc2c1c1ccn(C)c1n2[C@@H]1O[C@H](CO)[C@@H](O)[C@H]1O | > 44.4 | > 44.4 | > 44.4 | > 50 | > 50 | > 50 | > 50 | > 50 | > 50 | > 50 | > 50 | > 50 | > 50 | > 50 | > 50 | > 50 | 0 | > 10 | inactive | inactive | Activity (Coxsackievirus B3): inactive; Activity (Human alphaherpesvirus 1): inactive; Activity (dengue virus type 2): inactive |
| Cn1ccc2c1c1c(-c3cc4ccccc4o3)ncnc1n2[C@@H]1O[C@H](CO)[C@@H](O)[C@H]1O | 1.6 | 26.9 to 44.4 | 32.5 | > 50 | > 50 | > 50 | 16.5 | 29.8 | 46.2 | 47.5 | > 50 | 29.3 | 43.9 | > 50 | > 50 | > 50 | 0 | 0.3 | inactive | inactive | Activity (Coxsackievirus B3): inactive; Activity (Human alphaherpesvirus 1): inactive; Activity (dengue virus type 2): inactive |
| Cn1ccc2c3c(-c4ccoc4)ncnc3n([C@@H]3O[C@H](CO)[C@@H](O)[C@H]3O)c21 | 16.5 | > 44.4 | > 44.4 | > 50 | > 50 | > 50 | > 50 | > 50 | > 50 | > 50 | > 50 | > 50 | > 50 | > 50 | > 50 | > 50 | 0 | > 10 | inactive | inactive | Activity (Coxsackievirus B3): inactive; Activity (Human alphaherpesvirus 1): inactive; Activity (dengue virus type 2): inactive |
